Laboratory results published in ChEMBL document CHEMBL4477184, “Pelianthinarubins A and B, Red Pyrroloquinoline Alkaloids from the Fruiting Bodies of the Mushroom Mycena pelianthina” (J Nat Prod, 2016).
Active and inactive are the calls of the source.

Columns and labels:
Type in all cases: functional, organism-based
Cladosporium cucumerinum = assay: Antifungal activity against Cladosporium cucumerinum after 48 hrs by plate diffusion assay
Procedure, shortened: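 Disc diffusion assay. Paper discs (6 mm) were loaded with 0.1 or 0.5 mg of sample from distilled water and dried under sterile conditions. The discs were laid on agar plates inoculated with Cladosporium cucumerinum, and the plates were incubated at 18 °C for 48 h.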

Escherichia coli = assay: Antibacterial activity against Escherichia coli after 24 hrs by plate diffusion assay
Procedure, shortened: (§1)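 Paper discs (6 mm diameter, 0.5 mm thick) were loaded with 0.1 or 0.5 mg of sample dissolved in distilled water and dried under sterile conditions. The discs were then placed on agar plates inoculated with the test bacterium and incubated at 37 °C for 24 h.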

Brevibacillus brevis = assay: Antibacterial activity against Bacillus brevis after 24 hrs by plate diffusion assay; procedure, shortened: as §1
Folsomia candida = assay: Insecticidal activity against Folsomia candida
Lepidium sativum = assay: Herbicidal activity against Lepidium sativum
Bacillus subtilis = assay: Antibacterial activity against Bacillus subtilis after 24 hrs by plate diffusion assay; procedure, shortened: as §1

Measured: Activity

C[N+](C)(C)[C@@H](Cc1cn([C@@H]2CCN3C4=C2C(=O)C(=O)c2[nH]cc(c24)C[C@H]3C(=O)O)cn1)C(=O)O
inactive: all assays above

C[N+](C)(C)[C@H](C(=O)O)[C@H](O)c1cn([C@@H]2CCN3C4=C2C(=O)C(=O)c2[nH]cc(c24)C[C@H]3C(=O)O)cn1
inactive: all assays above
